Experimental data published in ChEMBL document CHEMBL4354804, “Discovery of a New Isoxazole-3-hydroxamate-Based Histone Deacetylase 6 Inhibitor SS-208 with Antitumor Activity in Syngeneic Melanoma Mouse Models” (J Med Chem, 2019).
Activity calls are given as the source filed them. The rule behind the calls is not given here.

Legend:
Homo sapiens [1] = species: Homo sapiens; experiment: Selectivity index, ratio of IC50 for recombinant full length C-terminal His/FLAG tagged human HDAC1 (1 to 482 residues) expressed in baculovirus infected sf9 insect cells using p53 (379 to 382 residues) derived fluorogenic peptide RHKKAc as substrate preincubated for 5 to 10 mins followed by …
Histone deacetylase 1 = Histone deacetylase 1 (Homo sapiens, UniProt Q13547); experiment: (§1) Inhibition of recombinant full length C-terminal His/FLAG tagged human HDAC1 (1 to 482 residues) expressed in baculovirus infected sf9 insect cells using p53 (379 to 382 residues) derived fluorogenic peptide RHKKAc as substrate preincubated for 5 to 10 mins followed by substrate addition and further incubated for 2 hrs by fluorescence assay
Histone deacetylase 1, sequence (Q13547 whole entry, the tested form may be a part): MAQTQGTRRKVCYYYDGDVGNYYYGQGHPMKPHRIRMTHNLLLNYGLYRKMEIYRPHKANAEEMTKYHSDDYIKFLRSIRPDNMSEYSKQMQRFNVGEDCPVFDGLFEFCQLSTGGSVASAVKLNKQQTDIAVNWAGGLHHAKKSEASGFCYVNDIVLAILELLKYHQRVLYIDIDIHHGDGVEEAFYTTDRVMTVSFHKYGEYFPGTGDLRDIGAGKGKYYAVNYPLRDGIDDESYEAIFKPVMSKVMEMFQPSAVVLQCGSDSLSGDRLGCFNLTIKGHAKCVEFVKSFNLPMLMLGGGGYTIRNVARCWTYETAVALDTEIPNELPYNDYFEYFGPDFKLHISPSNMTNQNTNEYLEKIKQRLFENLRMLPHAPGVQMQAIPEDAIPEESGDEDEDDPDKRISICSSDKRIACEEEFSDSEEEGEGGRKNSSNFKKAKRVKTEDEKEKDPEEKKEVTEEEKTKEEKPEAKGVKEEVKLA

[2] = target: T1, Protein deacetylase HDAC6 (Homo sapiens, UniProt Q9UBN7); experiment: as §1, with “N-terminal GST-tagged” for “full length C-terminal His/FLAG tagged”, “HDAC6” for “HDAC1”, “1215” for “482”
T1 sequence (Q9UBN7 whole entry): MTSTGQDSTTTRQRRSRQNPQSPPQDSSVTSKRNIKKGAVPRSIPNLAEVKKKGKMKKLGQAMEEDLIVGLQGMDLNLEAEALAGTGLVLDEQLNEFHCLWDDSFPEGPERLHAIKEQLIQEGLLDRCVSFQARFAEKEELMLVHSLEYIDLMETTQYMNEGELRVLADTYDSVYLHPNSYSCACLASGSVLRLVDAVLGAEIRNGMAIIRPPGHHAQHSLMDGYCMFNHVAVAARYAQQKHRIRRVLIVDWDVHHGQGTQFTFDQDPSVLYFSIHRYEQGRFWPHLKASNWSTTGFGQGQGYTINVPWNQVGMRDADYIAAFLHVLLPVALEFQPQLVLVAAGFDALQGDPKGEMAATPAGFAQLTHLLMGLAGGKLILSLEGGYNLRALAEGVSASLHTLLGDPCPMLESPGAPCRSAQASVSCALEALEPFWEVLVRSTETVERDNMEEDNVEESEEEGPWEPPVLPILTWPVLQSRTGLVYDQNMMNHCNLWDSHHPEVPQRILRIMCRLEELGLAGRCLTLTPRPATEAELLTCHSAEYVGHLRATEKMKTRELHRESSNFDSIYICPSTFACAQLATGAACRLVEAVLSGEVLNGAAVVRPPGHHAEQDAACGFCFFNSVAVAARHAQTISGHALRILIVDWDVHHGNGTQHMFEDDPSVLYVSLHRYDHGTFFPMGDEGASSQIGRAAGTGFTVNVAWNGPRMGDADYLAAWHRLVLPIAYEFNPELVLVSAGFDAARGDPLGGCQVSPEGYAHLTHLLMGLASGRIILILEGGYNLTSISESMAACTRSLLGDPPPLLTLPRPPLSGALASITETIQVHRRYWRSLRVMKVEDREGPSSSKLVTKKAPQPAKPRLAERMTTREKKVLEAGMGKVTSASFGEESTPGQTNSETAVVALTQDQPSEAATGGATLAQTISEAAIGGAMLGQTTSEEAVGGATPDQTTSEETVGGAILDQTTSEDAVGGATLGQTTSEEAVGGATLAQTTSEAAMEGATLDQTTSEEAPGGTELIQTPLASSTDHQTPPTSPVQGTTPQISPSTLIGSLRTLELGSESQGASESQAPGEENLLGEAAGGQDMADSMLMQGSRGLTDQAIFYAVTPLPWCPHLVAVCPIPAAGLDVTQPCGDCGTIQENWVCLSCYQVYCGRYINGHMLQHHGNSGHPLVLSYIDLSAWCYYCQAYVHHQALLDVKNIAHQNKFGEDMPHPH

PC-3 = experiment: Induction of cell death in human PC3 cells at 0.1 to 25 uM; assay type: cell-based; conditions: pc-3, 25 µM
[3] = Cytotoxicity against mouse SM1 cells at 0.1 to 25 uM by ApoTox-Glo triplex assay; assay type: cell-based
Method in brief: (§2)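 SM1 cells treated with HDAC inhibitors, with pan-HDACi and assay controls on every plate. ApoTox-Glo triplex readout: viability fluorescence 400Ex/505Em, cytotoxicity fluorescence 485Ex/520Em, then caspase 3/7 reagent read by luminescence for apoptosis.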

[4] = Induction of cell death in mouse SM1 cells at 0.1 to 25 uM; assay type: cell-based
T-24 = experiment: Induction of cell death in human T24 cells at 0.1 to 25 uM; assay type: cell-based; conditions: t-24, 25 µM
[5] = Induction of apoptosis in mouse SM1 cells at 0.1 to 25 uM by caspase3/7 reagent based luminescence assay; assay type: cell-based
Method in brief: as §2

5637 = experiment: Induction of cell death in human 5637 cells at 0.1 to 25 uM; assay type: cell-based; conditions: human, 5637, 25 µM
[6] = Effect on cell viability in mouse SM1 cells up to 10 uM by ApoTox-Glo triplex assay; assay type: cell-based
Method in brief: as §2

Homo sapiens [7] = species: Homo sapiens; experiment: Selectivity index, ratio of IC50 for recombinant full length C-terminal His/FLAG tagged human HDAC1 (1 to 482 residues) expressed in baculovirus infected sf21 insect cells using RHK-K(Ac)-AMC as substrate after 60 mins by fluorescence assay to IC50 for recombinant N-terminal GST-tagged human HDAC6 (1 to 1215 residues) expressed in baculovirus infected sf9 insect cells using RHK-K(Ac)-AMC as substrate after 90 mins by fluorescence assay
[8] = target: T1, Protein deacetylase HDAC6; experiment: Inhibition of recombinant N-terminal GST-tagged human HDAC6 (1 to 1215 residues) expressed in baculovirus infected sf9 insect cells using RHK-K(Ac)-AMC as substrate after 90 mins by fluorescence assay
[9] = target: T2, Protein deacetylase HDAC6 (Mus musculus) (UniProt Q9Z2V5); experiment: Inhibition of HDAC6 in mouse SM1 cells assessed as increase in acetylated alpha-tubulin level at 5 to 10 uM after 24 hrs by Western blot analysis; assay type: cell-based
T2 sequence (whole entry): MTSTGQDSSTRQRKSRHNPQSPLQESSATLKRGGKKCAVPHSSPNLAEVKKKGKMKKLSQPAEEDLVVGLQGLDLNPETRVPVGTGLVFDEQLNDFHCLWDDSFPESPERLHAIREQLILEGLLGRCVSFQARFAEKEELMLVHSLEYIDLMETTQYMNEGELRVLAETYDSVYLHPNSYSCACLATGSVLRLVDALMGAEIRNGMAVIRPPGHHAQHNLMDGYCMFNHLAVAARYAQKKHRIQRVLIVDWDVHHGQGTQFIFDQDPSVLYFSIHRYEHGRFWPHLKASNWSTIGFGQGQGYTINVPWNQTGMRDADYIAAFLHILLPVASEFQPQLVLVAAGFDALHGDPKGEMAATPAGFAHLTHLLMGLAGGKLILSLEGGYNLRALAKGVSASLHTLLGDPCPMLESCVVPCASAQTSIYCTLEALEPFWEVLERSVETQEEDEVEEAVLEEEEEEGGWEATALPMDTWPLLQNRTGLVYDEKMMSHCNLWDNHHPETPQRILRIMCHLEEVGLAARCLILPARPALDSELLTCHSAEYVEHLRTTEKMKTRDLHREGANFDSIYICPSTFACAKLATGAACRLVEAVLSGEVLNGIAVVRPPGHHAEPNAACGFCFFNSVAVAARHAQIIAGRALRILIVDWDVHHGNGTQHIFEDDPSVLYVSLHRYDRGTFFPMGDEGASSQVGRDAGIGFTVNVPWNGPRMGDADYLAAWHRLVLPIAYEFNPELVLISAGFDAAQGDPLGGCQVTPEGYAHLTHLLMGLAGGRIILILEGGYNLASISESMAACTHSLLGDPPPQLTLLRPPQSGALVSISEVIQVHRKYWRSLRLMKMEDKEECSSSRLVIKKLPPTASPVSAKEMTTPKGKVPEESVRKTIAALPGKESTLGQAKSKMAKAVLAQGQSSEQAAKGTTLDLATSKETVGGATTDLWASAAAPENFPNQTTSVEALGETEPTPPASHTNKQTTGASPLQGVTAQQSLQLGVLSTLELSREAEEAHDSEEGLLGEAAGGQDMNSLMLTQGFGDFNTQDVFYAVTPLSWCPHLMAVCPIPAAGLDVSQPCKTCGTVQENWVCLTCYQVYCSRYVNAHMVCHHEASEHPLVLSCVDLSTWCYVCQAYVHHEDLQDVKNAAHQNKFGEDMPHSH

Homo sapiens [10] = species: Homo sapiens; experiment: Selectivity index, ratio of IC50 for recombinant full length human HDAC1 expressed in Escherichia coli cells using Fluor de Lys as substrate preincubated for 15 mins followed by substrate addition for 60 mins by fluorescence assay to IC50 for recombinant full length human HDAC6 expressed in baculovirus infected sf9 insect cells using Fluor de Lys as substrate preincubated for 15 mins followed by substrate addition for 60 mins by fluorescence assay
Homo sapiens [11] = species: Homo sapiens; experiment: Selectivity index, ratio of IC50 for recombinant human full length C-terminal His/FLAG-tagged HDAC1 expressed in baculovirus infected Sf9 insect cells using fluorogenic HDAC as substrate measured after 30 mins by fluorescence based analysis to IC50 for recombinant human full length C-terminal […] expressed in baculovirus infected Sf9 insect cells using fluorogenic HDAC as substrate measured after 30 mins by fluorescence based analysis

IC50 (Histone deacetylase 1)	IC50 [2]	SMILES	Ratio IC50 (Homo sapiens [1])	further results
–	–	CC(C)(C)OC(=O)Nc1ccc(-c2cc(C(=O)NCc3ccc(C(=O)NO)cc3)no2)cc1	1320	–
> 30 µM	–	O=C(NO)c1cc(CCCCN2c3ccc(Cl)cc3CCc3cc(Cl)ccc32)on1	> 22	–
0.0032 µM	–	CC(C)(C)OC(=O)Nc1ccc(-c2cc(C(=O)NCCCCCCC(=O)NO)no2)cc1	–	–
> 30 µM	0.19 µM	O=C(NCCc1cc(C(=O)NO)no1)c1ccccc1	> 155	–
–	0.01 µM	O=C(NCCc1cc(C(=O)NO)no1)c1ccc2ccccc2c1	294	–
–	–	O=C(CCc1cc(C(=O)NO)no1)Nc1nc(-c2ccccc2)cs1	9.9	–
–	–	O=C(NCCc1cc(C(=O)NO)no1)c1cccc(-c2ccccc2)c1	85	–
–	–	CN1CCc2c(c3ccccc3n2Cc2ccc(C(=O)NO)cc2)C1 [TUBASTATIN A]	–	Activity (PC-3): Non-Toxic; Activity [3]: Non-Toxic; Activity [4]: Non-Toxic; Activity (T-24): Non-Toxic; Activity [5]: Non-Toxic; Activity 5637: Non-Toxic; Activity [6]: Non-Toxic
> 30 µM	1.99 µM	CC1(C)CCN(CCCCc2cc(C(=O)NO)no2)c2ccc(Cl)cc21	> 15	–
–	–	Cc1nc2ccccc2n1Cc1ccc(C(=O)NO)cc1F	–	Ratio IC50 (Homo sapiens [7]): 11100; IC50 [8]: 0.00081 µM
> 30 µM	0.2 µM	O=C(NO)c1cc(CCCOc2ccc(Cl)c(Cl)c2)on1	> 152	–
11.2 µM	0.69 µM	O=C(NO)c1cc(CCCCN2CCCc3cc(Cl)ccc32)on1	16	–
–	–	CCCCN(Cc1ccc(C(=O)NO)cc1)C(=O)Nc1ccccc1 [NEXTURASTAT A]	–	Activity (PC-3): Non-Toxic; Activity [3]: Non-Toxic; Activity [4]: Non-Toxic; Activity (T-24): Non-Toxic; Activity [5]: Non-Toxic; Activity 5637: Non-Toxic; inhibition [9]: Active; Activity [6]: Non-Toxic
–	–	O=C(NO)c1ccc(Cn2c3c(c4ccccc42)S(=O)(=O)CC3)cc1	–	Ratio IC50 (Homo sapiens [10]): 1460
–	–	O=C(NO)c1ccc(CN(CCO)C(=O)Cc2ccccc2)cc1	–	Ratio IC50 (Homo sapiens [11]): 36
> 30 µM	4.36 µM	O=C(NO)c1cc(CCCCn2ccc3cc(Cl)c(Cl)cc32)on1	> 7	–
> 30 µM	–	O=C(NO)c1cc(CCCCc2ccc(Cl)c(Cl)c2)on1	–	–
